Assay results as given in ChEMBL document CHEMBL4371016, “Proline- and Arginine-Rich Peptides as Flexible Allosteric Modulators of Human Proteasome Activity” (J Med Chem, 2019).
Values belong to the compound of their own block, whether it stands above or below them. Activity calls are given as the source filed them. No cut-off for these calls is given here. Residues, ends and D or L forms follow the SMILES beside them.

Experiments:
[1] = target: T1, Proteasome Macropain subunit MB1 (Homo sapiens) (UniProt P28074); experiment: Positive allosteric modulation of 1 uM Rpt5-activated human erythrocytes 20S proteasome chymotrypsin like activity up to 10 uM using Suc-LLVY-AMC as substrate measured every 1 min up to 60 mins by fluorescence assay
T1 sequence (whole entry): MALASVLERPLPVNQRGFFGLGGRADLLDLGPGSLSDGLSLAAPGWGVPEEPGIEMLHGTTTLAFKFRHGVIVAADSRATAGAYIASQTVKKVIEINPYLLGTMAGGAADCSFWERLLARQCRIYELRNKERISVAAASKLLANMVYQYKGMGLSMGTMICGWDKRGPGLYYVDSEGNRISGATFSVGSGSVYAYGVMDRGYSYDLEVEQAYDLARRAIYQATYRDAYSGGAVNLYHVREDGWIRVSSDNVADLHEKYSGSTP

[2] = target: T1, Proteasome Macropain subunit MB1 (Homo sapiens); experiment: Negative allosteric modulation of 10 uM Rpt5-activated human erythrocytes 20S proteasome chymotrypsin like activity up to 10 uM using Suc-LLVY-AMC as substrate measured every 1 min up to 60 mins by fluorescence assay
[3] = target: T1, Proteasome Macropain subunit MB1 (Homo sapiens); experiment: Positive allosteric modulation of latent human erythrocytes 20S proteasome chymotrypsin like activity at 25 uM using Suc-LLVY-AMC as substrate measured every 2 mins up to 60 mins by fluorescence assay relative to control
[4] = target: T1, Proteasome Macropain subunit MB1 (Homo sapiens); experiment: Positive allosteric modulation of latent human erythrocytes 20S proteasome chymotrypsin like activity using LFP as substrate measured every 2 mins up to 60 mins by fluorescence assay
[5] = target: T1, Proteasome Macropain subunit MB1 (Homo sapiens); experiment: Positive allosteric modulation of latent human erythrocytes 20S proteasome chymotrypsin like activity at 25 uM using LFP as substrate measured every 2 mins up to 60 mins by fluorescence assay relative to control
[6] = target: T1, Proteasome Macropain subunit MB1 (Homo sapiens); experiment: Negative allosteric modulation of SDS-activated human erythrocytes 20S proteasome chymotrypsin like activity up to 10 uM using LFP as substrate measured every 2 mins up to 60 mins by fluorescence assay
[7] = target: T2, 20S proteasome (Homo sapiens) (UniProt P49721+P20618+P28074+P28062+P28065+P28072+P25786+P25787+P25788+P25789+P28066+P60900+O14818+Q8TAA3+P40306+A5LHX3+P49720+P28070+Q99436); experiment: Negative allosteric modulation of SDS-activated human erythrocytes 20S proteasome assessed as reduction in human alpha-synuclein degradation at 1 uM after 1 hr by SDS-PAGE analysis
Outline: (§1)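 Human α-synuclein or yeast enolase digested by human 20S activated with 0.01% SDS (20S:substrate 1:100 pmol α-syn, 1:10 pmol enolase) in 20 mM HEPES pH 7.4 at 37 °C for 1 h (α-syn) or 4 h (enolase). DMSO at or below 0.05%. SDS–PAGE (12% or 10%) with Coomassie staining; remaining substrate densitometry as percent of control; at least three experiments, mean ± SEM.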

[8] = target: T1, Proteasome Macropain subunit MB1 (Homo sapiens); experiment: Stimulation of 20S proteasome chymotrypsin like activity in human primary fibroblasts at 10 uM preincubated for 24 hrs followed by Suc-LLVY-AMC substrate addition and measured at 2 mins interval up to 60 mins by fluorescence assay relative to control
Outline: (§2)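 Fibroblasts (GM04390, 3% O2, 37 °C) exposed to 0.1–20 μM peptide or DMSO for 24 h after Optimem switch. Cells scraped, lysed in 50 mM Tris/HCl pH 7.4, 5 mM MgCl2, 1 mM DTT by mechanical lysis and freeze fractionation. Bradford-normalised lysate (1 μg in 100 μL) incubated with 50 μM Suc-LLVY-AMC; fluorescence ex 370/em 460 nm.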

[9] = target: T1, Proteasome Macropain subunit MB1 (Homo sapiens); experiment: Stimulation of 20S proteasome chymotrypsin like activity in human primary fibroblasts preincubated for 24 hrs followed by Suc-LLVY-AMC substrate addition and measured at 2 mins interval up to 60 mins by fluorescence assay; outline: as §2
[10] = target: T2, 20S proteasome (Homo sapiens); experiment: Effect on alpha-face conformations of latent human erythrocytes 20S proteasome assessed as open state conformation at 1 uM by atomic force microscopic method (reference value: 7%)
[11] = target: T2, 20S proteasome (Homo sapiens); experiment: Effect on alpha-face conformations of latent human erythrocytes 20S proteasome assessed as intermediate state conformation at 1 uM by atomic force microscopic method (reference value: 22%)
[12] = target: T2, 20S proteasome (Homo sapiens); experiment: Positive allosteric modulation of SDS-activated human erythrocytes 20S proteasome assessed as increase in yeast enolase degradation at 10 uM after 4 hr by SDS-PAGE analysis
[13] = target: T2, 20S proteasome (Homo sapiens); experiment: Positive allosteric modulation of SDS-activated human erythrocytes 20S proteasome assessed as increase in human alpha-synuclein degradation at 10 uM after 1 hr by SDS-PAGE analysis
[14] = target: T3, Proteasome component C5 (Homo sapiens) (UniProt P20618); experiment: Positive allosteric modulation of latent human erythrocytes 20S proteasome caspase like activity at 10 uM measured every 1 min up to 60 mins by fluorescence assay relative to control
T3 sequence (whole entry): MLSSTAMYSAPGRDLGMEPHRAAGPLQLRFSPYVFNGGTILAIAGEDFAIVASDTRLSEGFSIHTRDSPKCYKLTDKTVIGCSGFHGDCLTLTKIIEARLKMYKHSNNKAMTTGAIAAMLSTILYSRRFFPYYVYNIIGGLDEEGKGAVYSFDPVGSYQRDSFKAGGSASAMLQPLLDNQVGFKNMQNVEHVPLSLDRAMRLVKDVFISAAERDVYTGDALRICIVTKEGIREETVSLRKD

[15] = target: T2, 20S proteasome (Homo sapiens); experiment: Positive allosteric modulation of SDS-activated human erythrocytes 20S proteasome assessed as increase in yeast enolase degradation at 1 uM after 4 hr by SDS-PAGE analysis relative to control
[16] = target: Proteasome subunit beta type-6 (Homo sapiens) (UniProt P28072); experiment: Positive allosteric modulation of latent human erythrocytes 20S proteasome caspase like activity at 10 uM using Z-LLE-AMC as substrate measured every 1 min up to 60 mins by fluorescence assay relative to control
Chain of Proteasome subunit beta type-6 (Homo sapiens) (P28072 whole entry, looked up): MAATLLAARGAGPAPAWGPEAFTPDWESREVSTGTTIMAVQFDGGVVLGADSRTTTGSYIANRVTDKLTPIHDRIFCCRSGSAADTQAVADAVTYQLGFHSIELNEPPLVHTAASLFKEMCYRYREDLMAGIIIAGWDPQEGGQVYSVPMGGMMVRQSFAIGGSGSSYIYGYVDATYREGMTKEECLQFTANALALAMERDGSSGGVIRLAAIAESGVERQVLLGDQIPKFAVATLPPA

[17] = target: T1, Proteasome Macropain subunit MB1 (Homo sapiens); experiment: Negative allosteric modulation of SDS-activated human erythrocytes 20S proteasome chymotrypsin like activity using Suc-LLVY-AMC as substrate measured every 2 mins up to 60 mins by fluorescence assay
Outline: (§3)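 1.4 nM CP (0.001 mg/mL) in 50 mM Tris-HCl pH 8.0, activated with 0.005% SDS where stated, otherwise latent. Suc-LLVY-AMC at 100 μM final. AMC fluorescence read every 2 min up to 60 min at 37 °C. Activity relative to DMSO-treated enzyme, from at least three independent replicates. Peptide stocks 10 mM in DMSO.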

[18] = target: T1, Proteasome Macropain subunit MB1 (Homo sapiens); experiment: Positive allosteric modulation of latent human erythrocytes 20S proteasome chymotrypsin like activity up to 10 uM using LFP as substrate measured every 2 mins up to 60 mins by fluorescence assay
[19] = target: T1, Proteasome Macropain subunit MB1 (Homo sapiens); experiment: Positive allosteric modulation of latent human erythrocytes 20S proteasome chymotrypsin like activity up to 10 uM using Suc-LLVY-AMC as substrate measured every 2 mins up to 60 mins by fluorescence assay; outline: as §3
[20] = target: T2, 20S proteasome (Homo sapiens); experiment: Negative allosteric modulation of SDS-activated human erythrocytes 20S proteasome assessed as reduction in human alpha-synuclein degradation at 10 uM after 1 hr by SDS-PAGE analysis; outline: as §1
[21] = target: T2, 20S proteasome (Homo sapiens); experiment: Effect on alpha-face conformations of latent human erythrocytes 20S proteasome assessed as open state conformation at 10 uM by atomic force microscopic method (reference value: 7%)
[22] = target: T2, 20S proteasome (Homo sapiens); experiment: Effect on alpha-face conformations of latent human erythrocytes 20S proteasome assessed as intermediate state conformation at 10 uM by atomic force microscopic method (reference value: 22%)
[23] = target: T2, 20S proteasome (Homo sapiens); experiment: Effect on alpha-face conformations of latent human erythrocytes 20S proteasome assessed as closed state conformation at 1 uM by atomic force microscopic method (reference value: 70%)
[24] = target: T2, 20S proteasome (Homo sapiens); experiment: Effect on alpha-face conformations of latent human erythrocytes 20S proteasome assessed as closed state conformation at 10 uM by atomic force microscopic method (reference value: 70%)
[25] = target: T2, 20S proteasome (Homo sapiens); experiment: Negative allosteric modulation of SDS-activated human erythrocytes 20S proteasome assessed as reduction in yeast enolase degradation at 1 uM after 4 hr by SDS-PAGE analysis
[26] = target: T2, 20S proteasome (Homo sapiens); experiment: Negative allosteric modulation of SDS-activated human erythrocytes 20S proteasome assessed as reduction in yeast enolase degradation at 10 uM after 4 hr by SDS-PAGE analysis
[27] = target: T1, Proteasome Macropain subunit MB1 (Homo sapiens); experiment: Positive allosteric modulation of latent human erythrocytes 20S proteasome chymotrypsin like activity up to 10 uM using LFP as substrate measured every 2 mins up to 60 mins by fluorescence assay
[28] = target: Proteasome Macropain subunit (Homo sapiens) (UniProt P49721); experiment: Negative allosteric modulation of SDS-activated human erythrocytes 20S proteasome trypsin like activity at 10 uM using Boc-LRR-AMC as substrate measured every 2 mins up to 60 mins by fluorescence assay
Chain of Proteasome Macropain subunit (Homo sapiens) (P49721 whole entry): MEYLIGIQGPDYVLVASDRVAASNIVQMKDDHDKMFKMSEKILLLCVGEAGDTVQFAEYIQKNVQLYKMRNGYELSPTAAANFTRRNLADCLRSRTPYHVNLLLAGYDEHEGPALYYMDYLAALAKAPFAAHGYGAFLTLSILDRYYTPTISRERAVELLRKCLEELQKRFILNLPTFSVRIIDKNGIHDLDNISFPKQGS

[29] = target: T3, Proteasome component C5 (Homo sapiens); experiment: Negative allosteric modulation of SDS-activated human erythrocytes 20S proteasome caspase like activity at lower concentration using Z-LLE-AMC as substrate measured every 2 mins up to 60 mins by fluorescence assay

- fold change (FC) [1]: 2
- Activity [2]: inactive
- fold change (FC) [3]: < 7
- Activity [4]: Dose-dependent effect
- fold change (FC) [5]: 14
- Activity [6]: inactive
- Activity [7]: inactive
- fold change (FC) [8]: 3
- Activity [9]: Dose-dependent effect
- Activity [10]: 18%
- Activity [11]: 36%
- Activity [12]: Active
- Activity [13]: Active
- fold change (FC) [14]: 5 to 7
- fold change (FC) [15]: > 2
- fold change (FC) [16]: 5 to 7
SMILES: C[C@H](NC(=O)[C@H](Cc1ccc(O)cc1)NC(=O)[C@H](Cc1ccc(O)cc1)NC(=O)[C@@H]1CCCN1C(=O)[C@@H]1CCCN1C(=O)[C@@H]1CCCN1C(=O)[C@@H]1CCCN1C(=O)[C@H](CCCNC(=N)N)NC(=O)[C@H](CCCNC(=N)N)NC(=O)[C@@H](N)CCCNC(=N)N)C(=O)O (H-RRRPPPPYYA-OH)

SMILES: CC(C)C[C@H](NC(=O)[C@H](Cc1ccc(O)cc1)NC(=O)[C@@H]1CCCN1C(=O)[C@@H]1CCCN1C(=O)[C@H](CCCNC(=N)N)NC(=O)[C@@H]1CCCN1C(=O)[C@H](CCCNC(=N)N)NC(=O)[C@H](CCCNC(=N)N)NC(=O)[C@@H](N)CCCNC(=N)N)C(=O)N1CCC[C@H]1C(=O)N[C@@H](CCCNC(=N)N)C(=O)N[C@@H](Cc1c[nH]c2ccccc12)C(=O)NCC(=O)O (H-RRRPRPPYLPRWG-OH)
- Activity [17]: Dose-dependent effect
- Activity [18]: inactive
- Activity [6]: Active
- Activity [19]: inactive
- Activity [7]: Active
- Activity [20]: Active
- Activity [10]: < 3%
- Activity [21]: 18%
- Activity [22]: 25%
- Activity [23]: 73%
- Activity [24]: 57%
- Activity [25]: Active
- Activity [26]: Active
- Activity [27]: inactive
- Activity [28]: Active
- Activity [29]: Active
